The record followed here is PubChem BioAssay AID651654 (Broad Institute, 2012).

“And” between values parts separate entries of the source, which are not always exact repeats. Equal entries are not always repeated. Among all 360,000 compounds or so, about 740 (0.21%) were called active.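 Rule for the calls: active = mean lysis activity across replicates of at least 80%, whatever share of replicates individually reach that level; inactive = mean lysis activity below 80%.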 This excerpt belongs to a sample that is enriched for actives. More than one record can exist for a structure, and the calls need not agree.

The assay in a line: fungicidal lysis via adenylate kinase leakage – AK release luminescence, single concentration, primary screen (AID 651654). Particulars: C. neoformans lysis, 4 h, at 15 µM, stronger effect = higher value, normalised: neutral wells 0, clomiphene wells 100. The procedure, abridged:
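read-out = cell lysis signal | test system = log-phase Cryptococcus neoformans yeast cells | input = cells at 5 × 10^6 per mL | medium = fresh YPD growth medium | signal = luminescent adenylate kinase detection reagent | timing = 4 h at 37 °C static, read 1 h later | dosing = single dose | controls = Clomiphene as positive lysis control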
On to `Cc1ccc(OCCCC(=O)NC(C)c2ccccc2)c(C)c1` (configuration not stated), for which the lysis activity was 3.6% (inactive).

Regarding `COc1cccc(S(=O)(=O)Nc2ccc3c(c2)[C@H]2C[C@H](CC(=O)N4CCCCC4)O[C@@H](CO)[C@H]2O3)c1`, the lysis activity was -2.67% (inactive).

On to `N#C[C@H]1[C@H](c2ccc(-c3ccccc3)cc2)[C@@H](CO)N1C(=O)Cc1ccccc1`, for which the lysis activity is 0.774% (inactive).

Take `CCC(=O)Nc1ccc2c(c1)C(=O)N(C)C[C@H](OC)[C@H](C)CN(Cc1ccccc1F)[C@H](C)CO2`: the lysis activity was 3.58% (inactive).

Regarding `CO[C@H]1CN(C)C(=O)c2ccc(NC(=O)C3CC3)cc2OC[C@@H](C)N(Cc2ccc(F)cc2)C[C@@H]1C`, the lysis activity was 95.3% (active).

In the case of `CCNC(=O)C[C@@H]1CC[C@H]2[C@@H](COc3ccc(NC(=O)Cc4cccs4)cc3C(=O)N2C)O1`, the lysis activity was -1.39% (inactive).

`Cc1ccc(S(=O)(=O)Nc2ccc3c(c2)C(=O)N([C@@H](C)CO)C[C@H](C)[C@H](CN(C)C(=O)Nc2ccc(C(F)(F)F)cc2)O3)cc1`: the lysis activity was 100% (active).

With `Cc1noc(C)c1S(=O)(=O)Nc1ccc2c(c1)CC(=O)N([C@@H](C)CO)C[C@H](C)[C@@H](CN(C)S(=O)(=O)c1cn(C)cn1)O2`, the lysis activity was 117% (active).

As for `C/C=C/c1ccc([C@H]2[C@@H](CO)N(C(C)=O)[C@H]2CN(C)S(C)(=O)=O)cc1`, the lysis activity is -1.56% (inactive).

Regarding `C[C@H](CO)N1C[C@H](C)[C@H](CN(C)S(C)(=O)=O)Oc2ccc(NC(=O)Nc3ccc(F)cc3)cc2C1=O`, the lysis activity is 0.358% (inactive).

On to `CNC(=O)C[C@H]1CC[C@H]2[C@H](COc3ccc(NC(=O)c4cc(C)on4)cc3C(=O)N2C)O1`, for which the lysis activity was 83.7% (active).

Take `C[C@H]1CN([C@@H](C)CO)S(=O)(=O)c2ccc(C3=CCCC3)cc2O[C@H]1CN(C)Cc1cccc(C(=O)O)c1`: the lysis activity is 0.868% (inactive).

In the case of `COc1cccc(S(=O)(=O)N(C)C[C@@H]2Oc3ncc(-c4cccc(C(=O)N(C)C)c4)cc3C(=O)N([C@H](C)CO)C[C@@H]2C)c1`, the lysis activity was 2.06% (inactive).

Take `CO[C@@H]1CN(C)C(=O)c2ccc(NS(C)(=O)=O)cc2OC[C@@H](C)N(CC2CC2)C[C@@H]1C`: the lysis activity was 2.22% (inactive).

For the molecule `COc1ccc(CN(C)C[C@@H]2OCCCC[C@H](C)Oc3ccc(NC(=O)c4ccccc4)cc3C(=O)N([C@H](C)CO)C[C@H]2C)cc1`, the lysis activity is -1.71% (inactive).

As to `C[C@@H]1CCCCO[C@H](CN(C)C(=O)Nc2ccc(C(F)(F)F)cc2)[C@@H](C)CN([C@@H](C)CO)C(=O)c2cc(NC(=O)Nc3cccc4ccccc34)ccc2O1`, the lysis activity is -0.038% (inactive).

For `COc1ccc(S(=O)(=O)N2C[C@H](O)COC[C@@H]3O[C@H](CC(=O)NCCN4CCCCC4)CC[C@H]32)cc1`, the lysis activity was 0.16% (inactive).

Consider `C[C@@H]1CN([C@H](C)CO)C(=O)c2cccc(NS(=O)(=O)c3cn(C)cn3)c2O[C@H]1CN(C)CC1CC1`, for which the lysis activity was -3.67% (inactive).

Consider `C[C@H](CO)N1C[C@H](C)[C@@H](CN(C)Cc2ccc(Oc3ccccc3)cc2)Oc2cc(-c3ccncc3)ccc2S1(=O)=O`, for which the lysis activity is -0.269% (inactive).

Consider `CO[C@@H]1CN(C)C(=O)c2ccc(NC(=O)Nc3c(C)noc3C)cc2OC[C@@H](C)NC[C@H]1C`, for which the lysis activity was -0.469% (inactive).

In the case of `CCCC(=O)Nc1ccc2c(c1)C(=O)N(C)[C@@H]1CC[C@H](CC(=O)Nc3cn(C)nc3C)O[C@H]1CO2`, the lysis activity was 6.15% (inactive).

Consider `Cc1noc(C)c1NC(=O)Nc1ccc2c(c1)C(=O)N([C@@H](C)CO)C[C@H](C)[C@H](CN(C)S(=O)(=O)c1ccc(Cl)cc1)O2`, for which the lysis activity was 96.2% (active).

Turning to `C[C@H](CO)N1C[C@H](C)[C@@H](CN(C)C(=O)c2cccc(F)c2)Oc2cc(-c3cncnc3)ccc2S1(=O)=O`, the lysis activity was 4.59% (inactive) and 104% (active) and -0.371% (inactive).

For the molecule `COc1cccc(S(=O)(=O)N2C[C@@H](O)COC[C@@H]3O[C@H](CC(=O)N4CCN(C)CC4)CC[C@H]32)c1`, the lysis activity is 86.2% (active).

As for `CO[C@@H]1CN(C)C(=O)c2ccc(NC(=O)C3CC3)cc2OC[C@@H](C)N(CC2CCOCC2)C[C@H]1C`, the lysis activity is 61.5% (inactive).

For `C[C@H](CO)N1C[C@H](C)[C@H](CN(C)C)Oc2ncc(C#Cc3ccc(F)cc3)cc2C1=O`, the lysis activity was 5.93% (inactive) and 8.34% (inactive).

Consider `Cc1noc(C)c1S(=O)(=O)Nc1ccc2c(c1)C(=O)N([C@@H](C)CO)C[C@@H](C)[C@@H](CN(C)Cc1ccccc1)OCCCC[C@H](C)O2`, for which the lysis activity was 96.8% (active).

With `CO[C@@H]1CN(C)C(=O)c2cc(NC(=O)C3CC3)ccc2OC[C@@H](C)N(C(=O)c2ccccc2F)C[C@@H]1C`, the lysis activity is 44% (inactive).

In the case of `C[C@@H]1CN([C@H](C)CO)C(=O)Cc2cc(NC(=O)Nc3cccc4ccccc34)ccc2O[C@@H]1CN(C)Cc1ccc(C(=O)O)cc1`, the lysis activity is 105% (active).

Regarding `Cc1ccc(S(=O)(=O)Nc2cccc3c2O[C@@H](CN(C)CC2CCCCC2)[C@H](C)CN([C@@H](C)CO)C3=O)cc1`, the lysis activity was -1.1% (inactive).

In the case of `C[C@@H]1CCCCO[C@H](CN(C)S(C)(=O)=O)[C@@H](C)CN([C@H](C)CO)C(=O)c2cc(NC(=O)Nc3ccc4c(c3)OCO4)ccc2O1`, the lysis activity is 50.4% (inactive).

As for `Cc1ccc(OCC(=O)Nc2ccc(C(=O)O)cc2NC(=O)COc2ccc(C)c(C)c2)cc1C`, the lysis activity was -1.83% (inactive).

Take `O=C(C[C@H]1C=C[C@H](NS(=O)(=O)c2ccc(F)cc2)[C@H](CO)O1)NCc1ccncn1`: the lysis activity is -3.14% (inactive).

In the case of `Cc1cccc(S(=O)(=O)N2CC[C@@H]3[C@H]2c2cc(C#Cc4ccc(F)cc4)ccc2N[C@@H]3CO)c1`, the lysis activity is -3.22% (inactive).

Turning to `O=C(C[C@@H]1C=C[C@@H](NC(=O)c2ccc3c(c2)OCO3)[C@H](CO)O1)NC1Cc2ccccc2C1`, the lysis activity was 1.22% (inactive).

In the case of `C[C@@H]1CN([C@H](C)CO)C(=O)c2cc(NC(=O)CCCN(C)C)ccc2O[C@H]1CN(C)Cc1ccc(C(=O)O)cc1`, the lysis activity was -1.44% (inactive).

Regarding `Cc1ccc(S(=O)(=O)Nc2ccc3c(c2)C(=O)N([C@@H](C)CO)C[C@@H](C)[C@@H](CN(C)Cc2ccc(C(F)(F)F)cc2)OCCCC[C@@H](C)O3)cc1`, the lysis activity is 54.9% (inactive).

Turning to `Cc1cc(C(=O)Nc2ccc3c(c2)C(=O)N(C)[C@@H]2CC[C@@H](CC(=O)NC4CCCC4)O[C@@H]2CO3)no1`, the lysis activity is 1.38% (inactive).

`COc1cccc(S(=O)(=O)N2C[C@@H](O)COC[C@H]3O[C@@H](CC(=O)N4CCOCC4)CC[C@@H]32)c1`: the lysis activity is 2.85% (inactive).

On to `CN1c2ccc(C3=CCCCC3)cc2[C@H]2[C@H](CCN2S(=O)(=O)c2ccccc2)[C@@H]1CO`, for which the lysis activity was 0.27% (inactive).

As to `C[C@H](CO)N1C[C@H](C)[C@@H](CN(C)S(=O)(=O)c2ccc(Cl)cc2)Oc2ccc(NS(C)(=O)=O)cc2CC1=O`, the lysis activity is -5.34% (inactive).

On to `CCCN(C)C[C@H]1OCCCC[C@H](C)Oc2ccc(NS(=O)(=O)c3ccc(C)cc3)cc2C(=O)N([C@@H](C)CO)C[C@H]1C`, for which the lysis activity is -0.143% (inactive).

In the case of `C/C=C/c1ccc([C@H]2[C@@H](CNC(=O)NC(C)C)N(C(=O)C3CCC3)[C@H]2CO)cc1`, the lysis activity was -1.4% (inactive).

Consider `CCC(=O)N1[C@@H]2c3ccc(-c4cccnc4)c(=O)n3C[C@H]1[C@H](CO)[C@H]2C(=O)N1CCc2ccccc2C1`, for which the lysis activity was -6.94% (inactive).

With `CO[C@H]1CN(C)C(=O)c2cc(NS(=O)(=O)CC(F)(F)F)ccc2OC[C@@H](C)N(Cc2nccs2)C[C@@H]1C`, the lysis activity is 0.476% (inactive).

On to `Cc1noc(C)c1S(=O)(=O)Nc1ccc2c(c1)C(=O)N([C@H](C)CO)C[C@@H](C)[C@@H](CN(C)Cc1ccccc1)OCCCC[C@@H](C)O2`, for which the lysis activity is 0.357% (inactive).

Take `CCCNC(=O)N1[C@H](CNC(=O)c2cccc(F)c2)[C@H](c2ccccc2)[C@@H]1CO`: the lysis activity is -0.391% (inactive).

Take `C[C@@H]1CN([C@@H](C)CO)C(=O)c2cc(NC(=O)C3CCCCC3)ccc2O[C@@H]1CN(C)Cc1ccc(C(=O)O)cc1`: the lysis activity is -4.67% (inactive).

As for `CO[C@@H]1CN(C)C(=O)c2cc(NC(=O)C3CC3)ccc2OC[C@@H](C)N(Cc2ccc(F)cc2)C[C@@H]1C`, the lysis activity was 1.45% (inactive).

For `COc1ccccc1S(=O)(=O)N[C@@H]1CC[C@@H](CCn2cc(C3CCCCC3)nn2)O[C@H]1CO`, the lysis activity is 18.5% (inactive).

On to `CC(=O)N1[C@H](CN(CC2CCC2)C(=O)CN(C)C)[C@@H](c2ccccc2)[C@@H]1CO`, for which the lysis activity is -2.74% (inactive).

In the case of `CCCNC(=O)N1[C@@H]2Cn3c(ccc(-c4ccc(OC)cc4)c3=O)[C@H]1[C@@H](C(=O)NC1CCC1)[C@@H]2CO`, the lysis activity is 0.95% (inactive).

For `CO[C@@H](CN(C)C(=O)Nc1ccc(F)cc1)[C@H](C)CN(Cc1ccccc1Cl)[C@@H](C)CO`, the lysis activity is 13.4% (inactive).

For `COCC(=O)Nc1ccc2c(c1)[C@H]1C[C@H](CC(=O)OC)O[C@@H](CO)[C@H]1O2`, the lysis activity is -5.98% (inactive).

With `C[C@@H]1CN([C@@H](C)CO)C(=O)c2cc(NS(=O)(=O)c3cn(C)cn3)ccc2O[C@@H](C)CCCCO[C@@H]1CN(C)Cc1ccncc1`, the lysis activity is -2.55% (inactive).

Regarding `Cc1ccc(OCC(=O)NC(C)c2ccccc2)cc1C` (configuration not stated), the lysis activity was 204% (active).

As for `COc1cccc(C(=O)Nc2ccc3c(c2)C(=O)N(C)C[C@@H](OC)[C@@H](C)CN(C)[C@@H](C)CO3)c1`, the lysis activity is -1.94% (inactive).

Take `CC(=O)N1[C@H](CO)[C@H](c2ccc(-c3ccccc3)cc2)[C@H]1CNC(=O)C1CC1`: the lysis activity is 90.2% (active).

Consider `CO[C@H]1CN(C)C(=O)c2cc(NC(=O)Nc3cccc(F)c3)ccc2OC[C@@H](C)N(C)C[C@@H]1C`, for which the lysis activity was 7.44% (inactive).

In the case of `COc1ccc(S(=O)(=O)N(C)C[C@@H]2Oc3ccc(NC(=O)Nc4c(C)noc4C)cc3C(=O)N([C@H](C)CO)C[C@@H]2C)cc1`, the lysis activity was -0.689% (inactive) and -2.77% (inactive).

For `CCCN(C)C[C@@H]1OCCCC[C@H](C)Oc2ccc(NS(=O)(=O)c3ccc(C)cc3)cc2C(=O)N([C@H](C)CO)C[C@@H]1C`, the lysis activity was 98.4% (active).
